Measured values reported in ChEMBL document CHEMBL4699398, “The synthesis and biological evaluation of sanguinarine derivatives as anti-non-small cell lung cancer agents” (RSC Med Chem, 2020).
Activity calls are given as the source filed them. No cut-off for these calls is given here.

What was measured:
NCI-H1975 [1] = assay: Induction of apoptosis in human H1975 cells assessed as viable cells at 3 uM after 48 hrs by Annexin V-FITC/7-AAD staining based flow cytometric method (reference value: 88.02 %); format: functional; settings: read-out: Activity
NCI-H1975 [2] = assay: Induction of apoptosis in human H1975 cells assessed as late apoptotic cells at 1 uM after 48 hrs by Annexin V-FITC/7-AAD staining based flow cytometric method (reference value: 4.63 %); format: functional
NCI-H1975 [3] = assay: Induction of cell cycle arrest in human H1975 cells assessed as accumulation in S phase at 3 uM incubated for 24 hrs by […] propidium iodide staining based flow cytometry (reference value: 14.13 %); format: functional
A549 [4] = assay: Induction of apoptosis in human A549 cells assessed as viable cells at 0.3 uM after 48 hrs by Annexin V-FITC/7-AAD staining based flow cytometric method (reference value: 93.10 %); format: functional; settings: read-out: Activity
NCI-H1975 [5] = assay: Induction of apoptosis in human H1975 cells assessed as increase in phosphorylated Akt level at 0.1 to 3 uM incubated for 24 hrs by Western blot analysis; format: functional, cell-based; settings: dose microM 0.1-3, time 24.0 hrs
Method in brief: (§1)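 After treatment, cells harvested and lysed in RIPA buffer; equal protein loaded on 12% SDS-PAGE and transferred to PVDF; blocked in 5% milk 2 h at room temperature; primary antibodies (AKT, p-AKT, cleaved caspase-3, cleaved caspase-9, PARP; GAPDH loading control) overnight at 4 °C; HRP secondaries 2 h at room temperature; chemiluminescent detection.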

NCI-H1975 [6] = assay: Induction of cell cycle arrest in human H1975 cells assessed as accumulation in G0/G1 phase at 3 uM incubated for 24 hrs by […] propidium iodide staining based flow cytometry (reference value: 62.86 %); format: functional
A549 [7] = assay: Induction of cell cycle arrest in human A549 cells assessed as accumulation in S phase at 0.3 uM incubated for 24 hrs by […] propidium iodide staining based flow cytometry (reference value: 14.16 %); format: functional
A549 [8] = assay: Induction of apoptosis in human A549 cells assessed as necrotic cells at 1 uM after 48 hrs by Annexin V-FITC/7-AAD staining based flow cytometric method (reference value: 0.70 %); format: functional
A549 [9] = assay: Induction of cell cycle arrest in human A549 cells assessed as accumulation in G2/M phase at 3 uM incubated for 24 hrs by […] propidium iodide staining based flow cytometry (reference value: 22.46 %); format: functional
NCI-H1975 [10] = assay: Induction of apoptosis in human H1975 cells assessed as increase in cleaved caspase-9 level at 0.1 to 3 uM incubated for 24 hrs by Western blot analysis; format: functional, cell-based; settings: dose microM 0.1-3, time 24.0 hrs; method in brief: as §1
A549 [11] = assay: Induction of cell cycle arrest in human A549 cells assessed as accumulation in S phase at 1 uM incubated for 24 hrs by […] propidium iodide staining based flow cytometry (reference value: 14.16 %); format: functional
A549 [12] = assay: Induction of apoptosis in human A549 cells assessed as late apoptotic cells at 3 uM after 48 hrs by Annexin V-FITC/7-AAD staining based flow cytometric method (reference value: 2.94 %); format: functional
A549 [13] = assay: Induction of cell cycle arrest in human A549 cells assessed as accumulation in G2/M phase at 1 uM incubated for 24 hrs by […] propidium iodide staining based flow cytometry (reference value: 22.46 %); format: functional
A549 [14] = assay: Induction of cell cycle arrest in human A549 cells assessed as accumulation in G0/G1 phase at 0.3 uM incubated for 24 hrs by […] propidium iodide staining based flow cytometry (reference value: 63.11 %); format: functional
NCI-H1975 [15] = assay: Induction of cell cycle arrest in human H1975 cells assessed as accumulation in G2/M phase at 3 uM incubated for 24 hrs by […] propidium iodide staining based flow cytometry (reference value: 21.00 %); format: functional
NCI-H1975 [16] = assay: Induction of apoptosis in human H1975 cells assessed as early apoptotic cells at 0.3 uM after 48 hrs by Annexin V-FITC/7-AAD staining based flow cytometric method (reference value: 6.50 %); format: functional
A549 [17] = assay: Induction of apoptosis in human A549 cells assessed as increase in phosphorylated Akt level at 0.1 to 3 uM incubated for 24 hrs by Western blot analysis; format: functional, cell-based; settings: dose microM 0.1-3, time 24.0 hrs; method in brief: as §1
NCI-H1975 [18] = assay: Induction of apoptosis in human H1975 cells assessed as necrotic cells at 1 uM after 48 hrs by Annexin V-FITC/7-AAD staining based flow cytometric method (reference value: 0.85 %); format: functional
NCI-H1975 [19] = assay: Induction of apoptosis in human H1975 cells assessed as early apoptotic cells at 3 uM after 48 hrs by Annexin V-FITC/7-AAD staining based flow cytometric method (reference value: 6.50 %); format: functional
A549 [20] = assay: Induction of apoptosis in human A549 cells assessed as early apoptotic cells at 1 uM after 48 hrs by Annexin V-FITC/7-AAD staining based flow cytometric method (reference value: 3.26 %); format: functional
NCI-H1975 [21] = assay: Induction of apoptosis in human H1975 cells assessed as viable cells at 1 uM after 48 hrs by Annexin V-FITC/7-AAD staining based flow cytometric method (reference value: 88.02 %); format: functional; settings: read-out: Activity
NCI-H1975 [22] = assay: Induction of apoptosis in human H1975 cells assessed as late apoptotic cells at 3 uM after 48 hrs by Annexin V-FITC/7-AAD staining based flow cytometric method (reference value: 4.63 %); format: functional
NCI-H1975 [23] = assay: Induction of cell cycle arrest in human H1975 cells assessed as accumulation in G0/G1 phase at 0.3 uM incubated for 24 hrs by […] propidium iodide staining based flow cytometry (reference value: 62.86 %); format: functional
A549 [24] = assay: Induction of apoptosis in human A549 cells assessed as increase in cleaved caspase-9 level at 0.1 to 3 uM incubated for 24 hrs by Western blot analysis; format: functional, cell-based; settings: dose microM 0.1-3, time 24.0 hrs; method in brief: as §1
NCI-H1975 [25] = assay: Induction of apoptosis in human H1975 cells assessed as viable cells at 0.3 uM after 48 hrs by Annexin V-FITC/7-AAD staining based flow cytometric method (reference value: 88.02 %); format: functional; settings: read-out: Activity
A549 [26] = assay: Induction of cell cycle arrest in human A549 cells assessed as accumulation in S phase at 3 uM incubated for 24 hrs by […] propidium iodide staining based flow cytometry (reference value: 14.16 %); format: functional

SMILES: CN1c2c(ccc3cc4c(cc23)OCO4)-c2ccc3c(c2C1N1CCOCC1)OCO3 (stereo unspecified)
- viability at 3 µM (NCI-H1975 [1]): 1.8%
- Activity (NCI-H1975 [2]): 19.17%
- Activity (NCI-H1975 [3]): 8.75%
- viability at 0.3 µM (A549 [4]): 79.4%
- Activity (NCI-H1975 [5]): Active
- Activity (NCI-H1975 [6]): 77.7%
- Activity (A549 [7]): 14.84%
- Activity (A549 [8]): 4.23%
- Activity (A549 [9]): 13.56%
- Activity (NCI-H1975 [10]): Active
- Activity (A549 [11]): 15.64%
- Activity (A549 [12]): 93.73%
- Activity (A549 [13]): 14.29%
- Activity (A549 [14]): 64.85%
- Activity (NCI-H1975 [15]): 13.21%
- Activity (NCI-H1975 [16]): 10.94%
- Activity (A549 [17]): Active
- Activity (NCI-H1975 [18]): 2.8%
- Activity (NCI-H1975 [19]): 3.11%
- Activity (A549 [20]): 8.03%
- viability at 1 µM (NCI-H1975 [21]): 67.4%
- Activity (NCI-H1975 [22]): 90.5%
- Activity (NCI-H1975 [23]): 62.04%
- Activity (A549 [24]): Active
- viability at 0.3 µM (NCI-H1975 [25]): 82.5%
- Activity (A549 [26]): 15.07%
